Reference: PMC11951139 (Journal of Agricultural and Food Chemistry, 2025)
“Also recorded” adds a separate entry of the source.

What was measured:
DmATG8a = DmATG8a (Drosophila melanogaster, UniProt Q9W2S2); experiment: Microscale thermophoresis; assay type: binding; conditions: for Kd: Kd value (binding affinity with DmATG8a), MST, fluorescently labeled DmATG8a
Summary of the method: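 Wild-type DmATG8a expressed from pET-32a in E. coli BL21(DE3), induced with 1 mM IPTG at 20 °C for 16 h. Purified by His-tag affinity, TEV tag removal and size exclusion in 20 mM Tris-HCl, 300 mM NaCl, pH 7.5. Protein labelled with RED-NHS dye. Test compounds and tryptophan run as 16-point dilutions from 0.06 to 2000 μM, 5 min in the dark, then MST on a Monolith NT.115.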

[1] = system: D. melanogaster adult flies; experiment: Insecticidal activity, combined gastric poisoning and contact method; assay type: in vivo, Drosophila melanogaster; conditions: for insecticidal activity: 500 μg/mL, adult flies, mortality after 24 h
Summary of the method: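 Adult fruit flies, about twenty 2-day-old per dish. Apple slices soaked 1 min in test solution, then placed in the Petri dish, combining ingestion and contact exposure. Triplicate per treatment, with water as negative and avermectin as positive control. Held at 24 ± 1 °C, 75 ± 5% RH, 16 h light:8 h dark. Mortality scored at 24 h by gently touching insects with a brush.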

DmATG8a^K48A = experiment: MST binding to the DmATG8a K48A mutant; parameters: species or system Drosophila melanogaster; conditions: 25 °C
Summary of the method: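 K48A point mutant of DmATG8a made by site-directed mutagenesis in pET-32a. Expressed and purified as for wild type: E. coli BL21(DE3), His-tag affinity, TEV cleavage, desalting. Binding of the test indole assessed by microscale thermophoresis with fluorescently labelled protein.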

DmATG8a, sequence (Q9W2S2 1-121): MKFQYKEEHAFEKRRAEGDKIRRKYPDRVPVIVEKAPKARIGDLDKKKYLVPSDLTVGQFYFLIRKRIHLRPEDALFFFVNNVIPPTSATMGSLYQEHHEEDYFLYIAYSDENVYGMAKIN

| SMILES | Kd (DmATG8a) | insecticidal activity [1] | LC50 ([1]; Drosophila melanogaster, 24 h) | mortality at 15 µg/mL ([1]; Drosophila melanogaster, 24 h) | fold lower Kd than tryptophan (DmATG8a; Kd of 6-fluoroindole versus Kd of tryptophan) | binding to DmATG8a^K48A (DmATG8a^K48A) |
| --- | --- | --- | --- | --- | --- | --- |
| N[C@@H](Cc1c[nH]c2ccccc12)C(=O)O [tryptophan, reference compound] | 67 µM | – | – | – | – | – |
| CC[C@H](C)[C@H]1O[C@]2(C=C[C@@H]1C)C[C@@H]1C[C@@H](C/C=C(\C)[C@@H](O[C@H]3C[C@H](OC)[C@@H](O[C@H]4C[C@H](OC)[C@@H](O)[C@H](C)O4)[C@H](C)O3)[C@@H](C)/C=C/C=C3\CO[C@@H]4[C@H](O)C(C)=C[C@@H](C(=O)O1)[C@]34O)O2 [avermectin] | – | 100% | 30.5 µg/mL | 33% | – | – |
| Fc1ccc2cc[nH]c2c1 [6-fluoroindole] | 3.54 µM | 100% | 169 µg/mL | – | approximately 19 fold | no affinity; also recorded: no binding |
